Source: PubChem (several laboratories)
Neddylation inh – inhibitors of cullin neddylation, primary screen, biochemical, TR-FRET, uHTS, NAE and Ubc12; NEDD8-conjugating enzyme Ubc12 (Homo sapiens) + NEDD8-activating enzyme E1 regulatory …; calls only at 25 µM; hit rate 0.58% among 360,000; in the data active = inhibition above about 36%
Target sequence (P61081 whole entry, looked up): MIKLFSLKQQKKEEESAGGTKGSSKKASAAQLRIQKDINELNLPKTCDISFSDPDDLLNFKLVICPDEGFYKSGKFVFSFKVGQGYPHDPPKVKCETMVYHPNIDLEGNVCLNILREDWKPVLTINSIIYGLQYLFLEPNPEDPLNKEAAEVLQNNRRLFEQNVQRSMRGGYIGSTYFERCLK
Target sequence (Q13564 whole entry, looked up): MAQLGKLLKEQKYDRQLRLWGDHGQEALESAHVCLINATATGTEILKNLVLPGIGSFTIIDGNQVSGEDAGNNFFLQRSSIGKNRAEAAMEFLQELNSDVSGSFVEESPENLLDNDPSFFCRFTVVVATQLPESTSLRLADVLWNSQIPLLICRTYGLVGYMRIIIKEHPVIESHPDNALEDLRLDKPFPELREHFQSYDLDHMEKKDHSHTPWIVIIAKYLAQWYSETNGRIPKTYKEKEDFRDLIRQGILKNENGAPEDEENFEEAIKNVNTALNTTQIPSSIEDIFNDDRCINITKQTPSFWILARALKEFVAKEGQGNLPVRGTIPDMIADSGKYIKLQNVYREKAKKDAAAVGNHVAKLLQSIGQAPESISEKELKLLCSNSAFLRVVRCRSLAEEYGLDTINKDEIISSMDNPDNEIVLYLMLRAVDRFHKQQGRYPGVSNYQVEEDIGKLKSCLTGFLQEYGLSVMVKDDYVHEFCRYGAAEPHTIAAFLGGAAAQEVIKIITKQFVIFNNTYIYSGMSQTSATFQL
NR2E3 ag-1 – inhibitors of NR2E3-RetCOR corepressor binding, primary screen, NR2E3 agonist project, biochemical, TR-FRET, GST-NR2E3, biotin-RetCOR; hit rate 0.12% among 320,000; AID 2300, 2010; Photoreceptor-specific nuclear receptor (Homo sapiens), Q9Y5X4; 1536-well; inhibition of corepressor binding, % at 4.78 µM;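 active = percent inhibition above the cutoff of mean plus 3 SD of all tested compounds, set per screening campaign, cut at about 20% in these data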;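 note: 0% = DMSO wells and 100% = biotin wells as full block of FRET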
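Test system – NR2E3–RetCOR corepressor complex · Quantity – NR2E3 fusion 1.35 nM · Buffer or medium – Tris pH 7.5 · Incubation – Compound–protein incubation for 5 h at 4 °C · Technique – TR-FRET, Eu(K)-anti-GST donor, streptavidin-D2 acceptor, ex 340, em 617/671 nm · Evaluation – percent inhibition of 671/617 nm emission ratio versus biotin and DMSO controls · Plate – 1536-well format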
Rev-erbA mod – modulators of Rev-erb alpha DNA binding, primary screen, biochemical, FITC-DNA, fluorescence polarization, uHTS. Rev-erbα–FITC-DNA binding, 90 min. AID 1259318, 2017. hit rate 0.79% among 370,000. Nuclear receptor subfamily 1 group D member 1 (Homo sapiens), P20393. activity, % at 10 µM;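 active = activity above about 14%, limit read from the data; passing the limit was not always enough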;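 note: 0% = DMSO wells with 35 nM protein and 100% = DMSO wells with 750 nM protein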
NR2E3 ag-2 – NR2E3 agonists in two-hybrid cells, primary screen, cell-based, luminescence, CHO-S, Gal4-NCOR/VP16-NR2E3; Photoreceptor-specific nuclear receptor (Homo sapiens), Q9Y5X4; AID 602229, 2012; luciferase; hit rate 0.35% among 360,000; inhibition of corepressor binding, % at 3.98 µM;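 active = inhibition above the mean of all tested compounds plus 3 SD, cut at about 70% in these data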;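 note: 0% = DMSO with NR2E3 transfected cells and 100% = cells lacking NR2E3 construct; higher means lower luciferase signal from less NR2E3 corepressor binding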
PG9 Ab binder – binders of HIV-1 gp120 antibody PG9, primary screen, biochemical, TR-FRET. inhibition, % at 6.7 µM. AID 624416, 2012. TR-FRET gp120-PG9 antibody binding. HIV-1 gp120 / PG9 antibody interaction. hit rate 0.43% among 360,000; in the data active = inhibition above about 8.5%
NR2E3 ag conf – NR2E3 agonist confirmation in cells, cell-based, luminescence, CHO-S two-hybrid. shares compounds with NR2E3 ag-2. CHO-S mammalian two-hybrid NR2E3-NCOR, luciferase luminescence. inhibition, % at 3.98 µM. hit rate 51% among 2,300. AID 624378, 2012;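 active = average inhibition above a cutoff equal to the mean inhibition of all tested compounds plus one SD, cut at about 70% in these data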;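 note: 0% = DMSO in NR2E3 cells and 100% = DMSO in cells lacking NR2E3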
VP16 counter – GAL4-VP16 reporter modulators, confirmation, counter-screen for NR2E3 agonist project, cell-based, luminescence, CHO-S, high throughput | shares compounds with NR2E3 ag-2 | CHO-S GAL4-VP16 luciferase reporter | inhibition, % at 3.98 µM | hit rate 29% among 2,300 | AID 624379, 2012;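 active = mean inhibition above a cutoff equal to the average over all tested compounds plus one standard deviation, cut at about 70% in these data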;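 note: luciferase from a UAS reporter driven by GAL4-VP16 transactivation; 0% = DMSO with VP16-transfected cells and 100% = DMSO with cells lacking VP16; higher means less reporter light so more repression of VP16 activity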
Numbers without * were called inactive; i = inactive; nt = not tested or not shown. Most compounds without a hit are left out; they make up all but 2% or so of the library.

SMILES	Neddylation inh	NR2E3 ag-1	Rev-erbA mod	NR2E3 ag-2	PG9 Ab binder	NR2E3 ag conf	VP16 counter
COc1cc(NC(=O)COc2cc(O)c3c(c2)OC(C)(C)CC3=O)cc(OC)c1OC	i	-1.3	9.6	82.3*	-1.5	58.9	84.1*
CCN(CC)c1ccc(/C=N/NC(=S)NCc2ccccc2)cc1	nt	2.0	4.4	22.4	1.6	nt	nt
C=CCSc1nc(N)c(C(=O)Nc2ccccc2)cc1C#N	i	3.8	9.7	-8.1	3.6	nt	nt
Cc1cccc(NS(=O)(=O)c2ccc(C(C)(C)C)cc2)n1	i	2.3	2.4	-3.3	-2.7	nt	nt
COc1ccc2c(c1)c1ccccc1n2C	i	-1.2	-5.4	-2.4	-0.8	nt	nt
O=C1NC[C@H](c2ccccc2)OC(=O)[C@@H](Cc2ccc(F)cc2)CC/C=C/C[C@H]1CC(=O)N(CCO)Cc1ccccc1	i	nt	-2.9	48.5	-1.7	37.2	31.4
CCn1c2ccccc2c2cc(/C=N/NC(=O)c3ccc(O)cc3)ccc21	nt	1.1	4.1	-30.8	-0.6	nt	nt
CCNc1ccccc1	nt	nt	-0.1	nt	-1.6	nt	nt
Cc1ccccc1C(=O)N1CCN(c2ccc(NC(=S)NC(=O)c3cccs3)cc2)CC1	i	6.2	-1.8	61.9	0.6	63.4	35.0
CCCN1C(=O)/C(=C/c2c(NCCCOCC)nc3c(C)cccn3c2=O)SC1=S	i	nt	-3.3	-1.1	0.0	nt	nt
Cc1ccc(/C=C2/CNC/C(=C/c3ccc(C)cc3)C2=O)cc1	i	nt	3.8	65.0	-0.4	15.2	-10.0
CC1=C2NC(N)=[N+](Cc3ccc4c(c3)OCO4)CC2n2c(=O)n(-c3ccccc3)c(=O)n2C1 (centres undefined)	nt	nt	-3.0	nt	nt	nt	nt
CC1CCc2nc(NC(=O)CSc3nc4ccccc4o3)sc2C1 (centres undefined)	i	0.7	-3.1	84.4*	0.7	61.7	56.9
O=Nc1c(O)n(Cc2ccccc2)c2ccccc12	i	0.9	0.3	-7.9	-0.3	nt	nt
COc1cccc(-c2nnc3sc(-c4ccc(Br)o4)nn23)c1	nt	nt	-6.0	nt	nt	nt	nt
O=C(c1cc(S(=O)(=O)N2CCN(c3ccccc3)CC2)ccc1Cl)N1CCCC(C(F)(F)F)C1 (centres undefined)	i	1.9	4.6	81.5*	-1.3	92.3*	76.3*
Cc1nc(SCC(=O)O)c2oc3ccccc3c2n1	i	-0.9	3.6	-5.8	-0.3	nt	nt
Cc1cccc(-n2ncc3c2CCCC3NC(=O)c2ccncc2)c1C (centres undefined)	i	nt	4.3	83.0*	2.0	85.1*	76.8*
Cc1cccc(/C=N/Nc2cc(N3CCOCC3)nc(N3CCOCC3)n2)c1	i	2.1	3.0	61.2	-0.9	75.0*	36.3
O=C1CC(=O)N(C2CCCCC2)C(=O)N1c1ccccc1S(=O)(=O)Oc1ccccc1	i	nt	-7.7	0.0	-0.1	nt	nt
COc1ccc(F)cc1CSc1nnnn1-c1ccc(O)cc1	i	-1.9	7.4	15.4	1.2	nt	nt
N#CCC[C@@H]1CC[C@]2(CCCN(C(=O)c3cccnc3)C2)O1	nt	nt	10.4	nt	nt	nt	nt
COC(=O)C1CN(Cc2cn(CCOC(C)=O)nn2)CCS(=O)(=O)N1Cc1ccc(C)cc1 (centres undefined)	nt	nt	3.8	nt	nt	nt	nt
CCCCCOC(=O)c1[nH]c2c(c1C)C(=O)CC(c1ccco1)C2 (centres undefined)	i	7.5	nt	51.6	nt	-4.8	10.8
COc1ccc(OCc2nn3c(-c4cccc(OC)c4)nnc3s2)cc1	i	-1.6	-1.0	-11.9	-1.9	nt	nt
COCCn1c(C)cc(C(=O)COc2ccc(C)nc2[N+](=O)[O-])c1C	i	-0.1	0.8	63.1	-3.3	76.9*	43.8
